Experimental data collected from several papers.
SLC18A2: Synaptic vesicular amine transporter (SLC18A2, Homo sapiens, UniProt Q05940)
gag-pol reverse transcriptase: Gag-Pol polyprotein, reverse transcriptase (gag-pol, Human immunodeficiency virus 1, UniProt P03366)
ACKR3: Atypical chemokine receptor 3 (ACKR3, Homo sapiens, UniProt P25106)
CA1: Carbonic anhydrase 1 (CA1, Homo sapiens, UniProt P00915)
LATS1: Serine/threonine-protein kinase LATS1 (LATS1, Homo sapiens, UniProt O95835)
CA2: Carbonic anhydrase 2 (CA2, Homo sapiens, UniProt P00918)
ERBB2: Receptor tyrosine-protein kinase erbB-2 (ERBB2, Homo sapiens, UniProt P04626)
UGT1A4: UDP-glucuronosyltransferase 1A4 (UGT1A4, Homo sapiens, UniProt P22310)

SMILES | target | test | test system | setting | IC50 [nM]
CCc1nn(CCCN2CCN(c3cccc(Cl)c3)CC2)c(=O)n1CCOc1ccccc1 | SLC18A2 | transporter uptake, inhibitor |  |  | 667
CCOC(=O)c1c(NCC(C)C)c2c([nH]c1=O)CCC2 | gag-pol reverse transcriptase | enzyme activity, inhibitor |  |  | 33900
Cn1cc2c(C(=O)O)ccc(NS(=O)(=O)c3ccc(OCC4CCC4)c(Cl)c3)c2n1 | cGMP-dependent 3',5'-cyclic phosphodiesterase (PDE2A, Homo sapiens, UniProt O00408) | enzyme activity |  |  | > 200000
C=CCc1ccccc1OCC(O)CNC(C)C (stereo not shown) | SLC18A2 | transporter uptake, inhibitor |  |  | 7700
CCOC(=O)c1c(NC(CC)CO)c2c([nH]c1=O)CCC2 (stereo not shown) | gag-pol reverse transcriptase | enzyme activity, inhibitor |  |  | > 100000
NC(=O)N1c2ccccc2C=Cc2ccccc21 | Sodium channel protein type 2 subunit alpha (SCN2A, Homo sapiens, UniProt Q99250) | ion current, inhibitor, patch clamp |  |  | > 300000
Clc1ccc2c(c1)C(N1CCNCC1)=Nc1ccccc1O2 | SLC18A2 | transporter uptake, inhibitor |  |  | 8500
CN1CCC(CNc2ccc3ncc(-c4cccc(OC(F)(F)F)c4)n3n2)CC1 | Alpha-2A adrenergic receptor (ADRA2A, Homo sapiens, UniProt P08913) | cAMP, antagonist |  |  | 5170
CN1CCN(CCCN2c3ccccc3Sc3ccc(Cl)cc32)CC1 | SLC18A2 | transporter uptake, inhibitor |  |  | 3720
NC/C(=C\F)COc1cccc(Cn2c(=S)[nH]c(=O)c3[nH]cnc32)c1 | Diamine oxidase [copper-containing] (AOC1, Homo sapiens, UniProt P19801) | enzyme activity, inhibitor |  |  | > 30000
O=C(CCCN1CC=C(n2c(=O)[nH]c3ccccc32)CC1)c1ccc(F)cc1 | SLC18A2 | transporter uptake, inhibitor, radiometric |  | cell membranes | 154
CC(C)(C)NC(=O)C1CCN(Cc2cccc(/N=N/c3cccc(F)c3)c2)CC1 | ACKR3 | ligand displacement, BRET |  |  | 2000
C[C@H]1c2cccc(O)c2C(=O)C2=C(O)[C@]3(O)C(=O)C(C(N)=O)=C(O)[C@@H](N(C)C)[C@@H]3[C@@H](O)[C@@H]21 | CA1 | enzyme activity, inhibitor, absorbance |  | pH 7.4 | 12600
OC1(c2ccc(-c3ccnc4[nH]cc(F)c34)cc2)CCNCC1 | LATS1 | enzyme activity, inhibitor, radiometric |  |  | 2.9
O=C(O[C@H]1CN2CCC1CC2)N1CCc2ccccc2[C@@H]1c1ccccc1 | SLC18A2 | transporter uptake, inhibitor |  |  | 5700
Nc1ccc(S(=O)(=O)c2ccc(N)cc2)cc1 | CA1 | enzyme activity, inhibitor, absorbance |  | pH 7.4 | 17100
[H]/N=C(/N)c1ccc(NCc2nc3cc(C(=O)N(CCC(=O)O)c4ccccn4)ccc3n2C)cc1 | Plasminogen (PLG, Homo sapiens, UniProt P00747) | enzyme activity, inhibitor, absorbance |  |  | 1700
CC(C)(C)NC(=O)C1CCN(Cc2cccc(/N=N/c3ccccc3F)c2)CC1 | ACKR3 | ligand displacement, BRET |  |  | 1260
Cc1cncc(CN2CCC(=C3c4ccc(Cl)cc4CCc4cccnc43)CC2)c1 | CA1 | enzyme activity, inhibitor, absorbance |  | pH 7.4 | 14700
C/C=C/CNc1c2c([nH]c(=O)c1C(=O)OCC)CCC2 | gag-pol reverse transcriptase | enzyme activity, inhibitor |  |  | > 100000
CC[C@H]1OC(=O)[C@H](C)[C@@H](O[C@H]2C[C@@](C)(OC)[C@@H](O)[C@H](C)O2)[C@H](C)[C@@H](O[C@@H]2O[C@H](C)C[C@H](N(C)C)[C@H]2O)[C@](C)(O)C[C@@H](C)CN(C)[C@H](C)[C@@H](O)[C@]1(C)O | CA1 | enzyme activity, inhibitor, absorbance |  | pH 7.4 | 15000
Cc1cc(-c2ccnc3[nH]cc(F)c23)ccc1[C@@]1(O)[C@H](C)CNC[C@@H]1C | LATS1 | target engagement in cells, BRET |  |  | 78
CCOC(=O)c1c(NCCCO)c2c([nH]c1=O)CCC2 | gag-pol reverse transcriptase | enzyme activity, inhibitor |  |  | > 100000

SMILES | target | test | test system | setting | IC50 [nM]
COc1ccnc(C[S+]([O-])c2nc3ccc(OC(F)F)cc3[nH]2)c1OC (stereo not shown) | CA2 | enzyme activity, inhibitor, absorbance |  | pH 7.4 | 13800
O=C1/C(=C/c2ccc3ccccc3c2O)NC(=S)N1c1ccccc1 | ERBB2 | enzyme activity, inhibitor, ELISA |  |  | 197
OC1CCN(c2ccc(/C=N/NC(=S)Nc3ccc(Cl)cc3)cc2)CC1 | CA2 | enzyme activity, inhibitor, absorbance |  |  | 378
COc1cc(C)c(/C=C/C(C)=C/C=C/C(C)=C/C(=O)O)c(C)c1C | CA1 | enzyme activity, inhibitor, absorbance |  | pH 7.4 | 11300
C[C@@H]1CC[C@@]2(OC1)O[C@H]1C[C@H]3[C@@H]4CC[C@H]5C[C@@H](O)CC[C@]5(C)[C@H]4CC(=O)[C@]3(C)[C@H]1[C@@H]2C | UGT1A4 | enzyme activity, inhibitor |  |  | 2300
CNC(=O)c1ccccc1Nc1nc(Nc2ccc(N3CCNCC3)cc2)ncc1Cl | LATS1 | target engagement in cells, BRET |  |  | 301
CCOC(=O)c1c(NCCC(C)C)c2c([nH]c1=O)CCC2 | gag-pol reverse transcriptase | enzyme activity, inhibitor |  |  | 88700
C=CCn1c(=O)c2cnc(Nc3ccc(N4CCN(C)CC4)cc3)nc2n1-c1ccc2c(n1)[C@@](O)(CC)CC2 | Cytochrome P450 2C19 (CYP2C19, Homo sapiens, UniProt P33261) | enzyme activity, inhibitor |  |  | 10000
O=C1CCc2ccc(OCCCCN3CCN(c4cccc(Cl)c4Cl)CC3)cc2N1 | SLC18A2 | transporter uptake, inhibitor, radiometric |  | cell membranes | 36
CC1=C(/C=C/C(C)=C/C=C/C(C)=C\C(=O)O)C(C)(C)CCC1 | CA1 | enzyme activity, inhibitor, absorbance |  | pH 7.4 | 8470
CCCCCCNc1c2c([nH]c(=O)c1C(=O)OCC)CCC2 | gag-pol reverse transcriptase | enzyme activity, inhibitor |  |  | > 100000
OC1(c2ccc(-c3ccnc4[nH]cc(F)c34)cc2)CCCNCC1 (stereo not shown) | LATS1 | enzyme activity, inhibitor, radiometric |  |  | 17
Cc1cc2c(cc1C)N[C@H](c1ccccc1)[C@@H](O)C(=O)N2 | ERBB2 | enzyme activity, inhibitor, ELISA |  |  | 23
C[C@@H]1CNC[C@H](C)[C@@]1(O)c1ccc(-c2ccnc3[nH]cc(F)c23)cc1 | LATS1 | enzyme activity, inhibitor, radiometric |  |  | 11
C[C@H]1[C@H](C)CC[C@]2(C(=O)O)CC[C@]3(C)C(=CC[C@@H]4[C@@]5(C)C[C@@H](O)[C@H](O)C(C)(C)[C@@H]5CC[C@]43C)[C@H]12 | UGT1A4 | enzyme activity, inhibitor | human, liver microsomes |  | 2660
CCOC(=O)c1c(NC)c2c([nH]c1=O)CCC2 | gag-pol reverse transcriptase | enzyme activity, inhibitor |  |  | > 100000
NC(=O)c1nnn(Cc2cc(Cl)c(C(=O)c3ccc(Cl)cc3)c(Cl)c2)c1N | Delta-type opioid receptor (OPRD1, Homo sapiens, UniProt P41143) | cAMP, antagonist |  |  | 1090
CC(=O)N1C[C@@H](C)[C@](O)(c2c(C)cc(-c3ccnc4[nH]cc(F)c34)cc2F)[C@@H](C)C1 | LATS1 | enzyme activity, inhibitor, radiometric |  |  | 6.7
CCOC(=O)c1c(NCCC2CC2)c2c([nH]c1=O)CCC2 | gag-pol reverse transcriptase | enzyme activity, inhibitor |  |  | > 100000
Fc1c[nH]c2nccc(-c3ccc(C4CCNCC4)cc3)c12 | LATS1 | enzyme activity, inhibitor, radiometric |  |  | 8.8
CCOCCn1c(C2CCN(CCc3ccc(C(C)(C)C(=O)O)cc3)CC2)nc2ccccc21 | CA2 | enzyme activity, inhibitor, absorbance |  | pH 7.4 | 13400
Cc1cc(-c2ccnc3[nH]cc(F)c23)cc(F)c1[C@@]1(O)[C@H](C)CNC[C@@H]1C | LATS1 | target engagement in cells, BRET |  |  | 27
Cc1ccc(C(=O)Nc2ccc(CN3CCN(C)CC3)c(C(F)(F)F)c2)cc1C#Cc1cnc2cccnn12 | SLC18A2 | transporter uptake, inhibitor, radiometric |  | cell membranes | 700
